Reference: ChEMBL document CHEMBL1140653, “Cytostatic activity of novel 4'-aminochalcone-based imides” (Bioorg Med Chem Lett, 2007)

Assays:
[1] = system: L1210; assay: Cytotoxicity against mouse L1210 cells; assay type: functional, cell-based
[2] = Cytotoxicity against human Molt4/C8 cells; assay type: functional, cell-based; details: MOLT-4
[3] = system: CCRF-CEM; assay: Cytotoxicity against human CEM cells; assay type: functional, cell-based
[4] = system: Mus musculus; assay: Neurotoxicity in mouse at 300 mg/kg, ip after 4 hrs by rotating rod method; assay type: toxicity, organism-based; design: dose 300 mg/kg, route intraperitoneal; details: in vivo
Method in brief: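 Intraperitoneal dosing in mice at 30, 100 and 300 mg/kg. Neurological deficit was scored by the rotating rod procedure at 0.5 and 4 h, with observation for other pathological signs. Results were recorded as animals showing neurotoxicity over total animals at each dose.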

[5] = system: Mus musculus; assay: Mortality in mouse at 300 mg/kg, ip after 4 hrs; assay type: ADME, organism-based; design: dose 300 mg/kg, route intraperitoneal; details: in vivo
Method in brief: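 Mice dosed intraperitoneally at 30, 100 and 300 mg/kg; animals observed for death at 0.5 and 4 h after injection as part of a short-term toxicity screen.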

SMILES	IC50 [1]	IC50 [2]	IC50 [3]	Activity [4]	Activity [5]
COc1ccc(/C=C/C(=O)c2ccc(N3C(=O)C=CC3=O)cc2)cc1OC	157 µM	202 µM	220 µM		
O=C(O)c1ccc(/C=C/C(=O)c2ccc(N3C(=O)C=CC3=O)cc2)cc1	135 µM	178 µM	133 µM	Toxic	Toxic
O=C(/C=C/c1ccc2c(c1)OCO2)c1ccc(N2C(=O)C=CC2=O)cc1	160 µM	214 µM	258 µM		
O=C(/C=C/c1ccc(Cl)c(Cl)c1)c1ccc(N2C(=O)C=CC2=O)cc1	6.5 µM	8.8 µM	7.7 µM		
Cc1ccc(/C=C/C(=O)c2ccc(N3C(=O)C=CC3=O)cc2)cc1	1.5 µM	2.4 µM	4.1 µM		
COc1ccc(/C=C/C(=O)c2ccc(N3C(=O)C=CC3=O)cc2)cc1	9.8 µM	7.9 µM	8.4 µM	Non-toxic	
O=C(/C=C/c1ccc([N+](=O)[O-])cc1)c1ccc(N2C(=O)C=CC2=O)cc1	> 500 µM	> 500 µM	> 500 µM		
O=C(/C=C/c1ccc(Cl)cc1)c1ccc(N2C(=O)C=CC2=O)cc1	7.3 µM	7.5 µM	7.5 µM		
O=C(/C=C/c1ccccc1)c1ccc(N2C(=O)C=CC2=O)cc1	8.6 µM	9.5 µM	9.8 µM		
